Reference: ChEMBL document CHEMBL1255440, “An antimicrobial peptide that targets DNA repair intermediates in vitro inhibits Salmonella growth within murine macrophages” (Antimicrob Agents Chemother, 2010)
Calls of active or inactive are those of the source. The rule behind the calls is not given here.

System: Salmonella typhimurium
Assay: Antibacterial activity against 1 MOI Salmonella enterica subsp. enterica serovar Typhimurium infected in mouse J774A1 cells assessed as reduction in bacterial growth at 2.5 times MIC
Format: functional, organism-based
Conditions: J774.A1
Procedure, shortened: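 J774A.1 cells or thioglycolate-elicited BALB/c peritoneal macrophages seeded at 200,000/well, overnight 37°C 5% CO2; infected with GFP strain SDT1416, 1 h invasion, washed, 1 h in DMEM with 15 μg/ml gentamicin. Then fresh DMEM plus 15 μg/ml gentamicin with or without peptide (DMSO vehicle) for 24 h at 37°C; macrophages lysed with 1% Triton X-100, plated on LB agar for CFU.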

`N=C(N)NCCC[C@H](NC(=O)[C@H](CS)NC(=O)[C@H](Cc1ccc(O)cc1)NC(=O)[C@H](Cc1c[nH]c2ccccc12)NC(=O)[C@H](CCCNC(=N)N)NC(=O)[C@@H](N)Cc1c[nH]c2ccccc12)C(=O)O` was tested, and the Activity was “Active”.
